The text below walks through data of ChEMBL document CHEMBL5137016, “Turning Nonselective Inhibitors of Type I Protein Arginine Methyltransferases into Potent and Selective Inhibitors of Protein Arginine Methyltransferase 4 through a Deconstruction-Reconstruction and Fragment-Growing Approach” (J Med Chem, 2022).

Each structure is given as a SMILES string. Activity calls are given as the source filed them. The calls are words filed in the database; no cut-off is given here.

The target of data set [1] is T1, Histone-arginine methyltransferase CARM1 (Homo sapiens) (UniProt Q86X55).
T1 sequence (whole entry): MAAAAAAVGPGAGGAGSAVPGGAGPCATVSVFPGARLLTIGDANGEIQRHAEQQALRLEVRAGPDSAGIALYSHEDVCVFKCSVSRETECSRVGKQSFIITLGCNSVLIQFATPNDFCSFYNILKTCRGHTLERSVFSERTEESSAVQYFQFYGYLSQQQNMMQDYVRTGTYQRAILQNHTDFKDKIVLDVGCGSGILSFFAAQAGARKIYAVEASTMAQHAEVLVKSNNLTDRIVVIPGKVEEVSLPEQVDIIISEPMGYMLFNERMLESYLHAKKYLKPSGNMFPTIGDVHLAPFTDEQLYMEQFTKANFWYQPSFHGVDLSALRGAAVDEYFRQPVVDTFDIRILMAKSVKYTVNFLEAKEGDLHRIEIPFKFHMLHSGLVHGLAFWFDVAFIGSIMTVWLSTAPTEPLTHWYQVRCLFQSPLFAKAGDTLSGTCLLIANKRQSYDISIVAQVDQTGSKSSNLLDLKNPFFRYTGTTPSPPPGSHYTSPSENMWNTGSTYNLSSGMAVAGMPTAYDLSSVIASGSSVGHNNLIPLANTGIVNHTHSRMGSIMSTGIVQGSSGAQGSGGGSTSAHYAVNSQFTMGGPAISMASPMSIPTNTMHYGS
Description: Binding affinity to full length recombinant PRMT4 (unknown origin) assessed as in vitro residence time by surface plasmon resonance analysis. In outline: (§1)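 Full-length recombinant PRMT4 was amine-coupled to a CM5 chip at 50 μg/mL in 10 mM acetate pH 4.5, to 4.6 kRU, with an empty reference cell. The running buffer was PBS pH 7.4 with 0.05% Tween-20 and 2% DMSO. Compounds ran as 12 serial dilutions from 640 to 10 nM at 25 °C and 30 μL/min, with 90 s association and 90 s dissociation. Data were solvent-corrected and double-referenced, and KD was taken as koff/kon.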

The target of data set [2] is T1, Histone-arginine methyltransferase CARM1 (Homo sapiens). Description: Binding affinity to full length recombinant PRMT4 (unknown origin) assessed as binding constant (Koff) by surface plasmon resonance analysis. In outline:
as §1
(In general: SPR reads the build-up and loss of mass on a sensor chip optically.)

Data set [3] has the same target. Description: Binding affinity to full length recombinant PRMT4 (unknown origin) assessed as binding constant (Kon) by surface plasmon resonance analysis. In outline:
as §1

The nature of data set [4]: Toxicity in human HEK293T cells assessed as cell death at >10 uM measured after 24 hrs. Conditions: hek-293t.
Data set [5] relates to MCF7. The experiment in a line: Antiproliferative activity against human MCF7 cells assessed as reduction in cell viability at 10 uM incubated up to 8 days by cell titer-glo assay. The data set is classed as functional, cell-based. The conditions noted are these: time <= 8.0 day. In outline: (§2)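 MCF7 seeded at 1000 cells/well in 96-well plates; proliferation read at days 0, 2, 4, 6 and 8 with medium changed at day 4; viability measured by CellTiter-Glo luminescence.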
Background: ATP-based viability assays read luminescence as a measure of living cells.

A short description of data set [6]: Cytotoxicity against human HEK293T cells assessed as cell viability at 10 to 100 uM measured after 72 hrs by MTT assay. The data set is classed as toxicity, cell-based, HEK-293T. Conditions: dose 10-100 µM, read-out: Activity. In outline:
(§3)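 HEK293T cells grown in DMEM with 10% FBS, penicillin/streptomycin and 2 mM glutamine at 37 °C, 5% CO2; seeded at 5 × 10^4 cells/mL, exposed 24 or 72 h to 10, 50 or 100 μM in 0.2% DMSO; MTT formazan dissolved in DMSO, read at 550 nm minus 620 nm; quadruplicate; percent of 0.2% DMSO control.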
On the technique in general: Tetrazolium assays rely on reduction of a dye to a coloured formazan, in cell work by metabolically active cells.

For a further data set, the system named is HEK-293T. Description: Cytotoxicity against human HEK293T cells assessed as cell viability at 10 to 100 uM incubated for 24 to 72 hrs by MTT assay. The conditions noted are these: dose lower 10 µM, time lower 24 hrs, dose upper 100 µM, time upper 72 hrs. The data set is classed as toxicity, cell-based. Put shortly:
as §3

Data set [7] can be described thus: Apparent permeability of the compound in phosphate buffer at pH 7.4 measured after 24 hrs by PAMPA assay. The data set is classed as ADME. Conditions: pH 7.4, 24 h.
Data set [8] has as its target T2, Histone-arginine methyltransferase CARM1 (Homo sapiens, UniProt Q86X55).
T2 sequence (Q86X55 whole entry): T1 sequence (whole entry)
The experiment in a line: Inhibition of PRMT4 (unknown origin).

The next data set is filed under the species Homo sapiens. Description: Selectivity index, ratio of IC50 for inhibition of human full length recombinant GST-tagged PRMT6 (2 to 375 residues) using GST-GAR as substrate to IC50 for inhibition of human full length recombinant GST-tagged PRMT4 (2 to 608 residues) using histone H3 as substrate. Put shortly:
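Radioisotope filter-binding assay: PRMT6 used 5 μM GST-GAR and PRMT4 used 5 μM histone H3, in pH 8.5 Tris buffer with 1% DMSO. Compound was preincubated 20 min at room temperature, then 1 μM 3H-SAM was added for 60 min at 30 °C, with scintillation read-out. […] Index = IC50(PRMT6)/IC50(PRMT4), rounded to integer.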

Data set [9] deals with MCF7. The experiment in a line: Antiproliferative activity against human MCF7 cells assessed as reduction in cell viability at 50 uM incubated up to 8 days by cell titer-glo assay. The conditions noted are these: time <= 8.0 day. The data set is classed as functional, cell-based. Put shortly:
as §2

For `C[S+](CCC(N)C(=O)O)C[C@H]1O[C@@H](n2cnc3c(N)ncnc32)[C@H](O)[C@@H]1O` (single isomer, unassigned), in data set [1], the TIME came to 0.0926 h. Further, the K was 0.003 s⁻¹ in [2] and 2.9 10^5/Ms in data set [3].

Consider `CNCCN1CCC(c2cc(CN(C)C(=O)c3cccc(Oc4ccccc4)c3)ccn2)CC1`, for which, in [4], the Activity entry is “Toxic”. For the same molecule, the outcome with MCF7 [5] was Active.

Turning to `COC(=O)c1cc(O)c2cc(NC(=O)NCCCCNC(=N)NCCC[C@H]3O[C@@H](n4cnc5c(N)ncnc54)[C@H](O)[C@@H]3O)ccc2c1`, the viability at 72 h, up to 100 µM in [6] stood at 80%. In the data set with HEK-293T, the Activity entry is “Non-Toxic”. In addition, in [3], the K was 0.25 10^6/Ms. The permeability entry in [7] was “Impermeable”.

For the molecule `COC(=O)c1cc(O)c2cc(NC(=O)NCCCCCCCNC(=N)NC[C@H]3O[C@@H](n4cnc5c(N)ncnc54)[C@H](O)[C@@H]3O)ccc2c1`, the K in data set [3] is 2.58 10^4/Ms.

Take `COC(=O)c1cc(O)c2cc(NC(=O)NCCCCNC(=N)NCC[C@H]3O[C@@H](n4cnc5c(N)ncnc54)[C@H](O)[C@@H]3O)ccc2c1`: the viability at 72 h, up to 100 µM in data set [6] turned out to be 80%. For the same molecule, the Activity result in the data set on HEK-293T was “Non-Toxic”. Further, in data set [3], the K was 2.7 10^6/Ms. For the same molecule, the permeability result in data set [7] is recorded as “Impermeable”.

One may read the IC50 as the concentration at which inhibition is half-maximal. Higher therefore signals weaker potency in that assay. In [8], `COc1ccc(CCNC(=O)[C@@H](N)CC[C@H](CNCc2ccccc2)C[C@H]2O[C@@H](n3cnc4c(N)ncnc43)[C@H](O)[C@@H]2O)cc1` returned an IC50 of 1900 nM.

Take `COC(=O)c1cc(O)c2cc(NC(=O)NCCCCCNC(=N)NC[C@H]3O[C@@H](n4cnc5c(N)ncnc54)[C@H](O)[C@@H]3O)ccc2c1`: the K in data set [3] was 3.49 10^4/Ms. Further, the Selectivity Index in the data set filed under Homo sapiens is > 238.

`COC(=O)c1cc(O)c2cc(NC(=O)NCCCCNC(=N)NC/C=C/[C@H]3O[C@@H](n4cnc5c(N)ncnc54)[C@H](O)[C@@H]3O)ccc2c1`: the viability at 72 h, up to 100 µM in [6] was determined as 80%. Also, the Activity result with HEK-293T is on record as “Non-Toxic”. The outcome with MCF7 [9] was Active. The permeability entry in data set [7] is given as “Impermeable”.
